pEC50: −log10 of the molar value. Calls of active or inactive are those of the source. The calls are words filed in the database; no cut-off is given here.
Columns and labels:
Mu-type opioid receptor [1] = biological target: T1, Mu-type opioid receptor (Homo sapiens, UniProt P35372); assay: Agonist activity at human MOR receptor expressed in HTLA cells co-expressing TEV-fused-beta-arrestin2 assessed as induction of beta-arrestin2 recruitment by Tango assay relative to DAMGO; assay type: functional, cell-based
Summary of the method: (§1)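 HTLA cells expressing TEV-fused β-arrestin2 transiently transfected with a human MOR Tango construct. β-arrestin2 recruitment measured. […] Mean pEC50 ± SEM and Emax% ± SEM from triplicate runs.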

Mu-type opioid receptor [2] = biological target: T1, Mu-type opioid receptor; assay: Agonist activity at human MOR expressed in HEK293T cells assessed as inhibition of forskolin-stimulated cAMP accumulation incubated for 30 mins by Glo-sensor cAMP assay; assay type: functional, cell-based
Summary of the method: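 HEK293T cells transiently co-transfected with human MOR and a luciferase-based cAMP biosensor. Gαi-mediated cAMP inhibition read by luminescence. EC50 given as pEC50 ± SEM, triplicate runs.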

Mu-type opioid receptor [3] = biological target: T1, Mu-type opioid receptor; assay: Agonist activity at human MOR expressed in HEK-293T cells assessed as inhibition of forskolin-stimulated cAMP accumulation incubated for 30 mins by Glo-sensor cAMP assay relative to DAMGO; assay type: functional, cell-based; details: HEK293T
Summary of the method: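 HEK293T cells transiently co-transfected with human MOR and a luciferase-based cAMP biosensor. Gαi-mediated cAMP inhibition read by luminescence. […] EC50 given as pEC50 ± SEM, triplicate runs.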

[4] = Toxicity in C57BL/6 mouse model assessed as conditioned place preference at 10 mg/kg, IP; assay type: organism-based; details: in vivo
Summary of the method: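 Counterbalanced two-compartment place conditioning in C57BL/6J mice. […] Time on drug-paired side over a 20 min test compared with preconditioning by Welch-corrected t test.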

[5] = Toxicity in C57BL/6 mouse model assessed as charcoal distance travel at 15 mg/kg, sc measured after 3 hrs by gastrointestinal transit assay (reference value: 29.5 +/- 1 cm); assay type: organism-based; details: in vivo
Mu-type opioid receptor [6] = biological target: T1, Mu-type opioid receptor; assay: Partial agonist activity at human MOR expressed in HEK293T cells co-expressing Galpha-RLuc8:Gbeta:Ggamma-GFP2 assessed as maximal Gi-1 activation measured after 15 mins by BRET assay relative to control; assay type: functional, cell-based; details: filed as partial agonist
[7] = biological target: Voltage-dependent L-type calcium channel subunit alpha-1C (Rattus norvegicus, UniProt P22002); assay: Displacement of [3H]Diltiazem from Cav1.2 in rat brain at 10 uM incubated for 120 mins by radiometric scintillation counting analysis; assay type: tissue-based; details: 2 h
[8] = biological target: Mu-type opioid receptor (Mus musculus) (UniProt P42866); assay: Partial agonist activity at mouse MOR expressed in HEK293T cells assessed as Nb33 recruitment by BRET assay relative to control; assay type: functional, cell-based
Summary of the method: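 HEK293T cells transfected with murine MOR-NanoLuc (1 μg) and Nb33-Venus (4 μg) using PEI and used 48 h later. Cells in PBS given coelenterazine H (5 μM), ligand added at 5 min, BRET read 10 min later. Three-parameter fit; ≥3 independent trials in triplicate.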

Mu-type opioid receptor [9] = biological target: T1, Mu-type opioid receptor; assay: Agonist activity at human MOR expressed in CHO-K1 cells co-expressing beta-arrestin2 assessed as beta-arrestin2 EFC recruitment measured after 90 mins by PathHunter assay relative to control; assay type: functional, cell-based
Summary of the method: (§2)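 CHO-K1 cells stably expressing human μOR grown to confluency and seeded overnight at 37 °C, 5% CO2. 5× dilution series of compound in Opti-MEM added for 90 min at 37 °C. Detection reagent then added for 60 min at room temperature in the dark, and chemiluminescence read.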

[10] = biological target: GABA-A receptor; anion channel (Rattus norvegicus) (UniProt O09028+P15431+P18506+P18508+P19969+P20236+P23574+P23576+P28471+P28473+P30191+P62813+P63079+P63138+Q91ZM7+Q9ES14); assay: Partial agonist activity at GABAA receptor in rat brain slice assessed as induction of receptor-mediated inhibitory postsynaptic current at 10 uM by Whole cell electrophysiology; assay type: tissue-based; details: filed as partial agonist
Summary of the method: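 Horizontal VTA slices (200 μm) from male Sprague–Dawley rats. Whole-cell voltage clamp at −70 mV, 33 °C, KCl internal. GABAA IPSCs isolated with 10 μM DNQX and evoked by paired pulses every 10 s. Drug (10 μM) bath applied. Mean IPSC amplitude at minutes 4–7 of drug compared with the 4 min baseline.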

Mu-type opioid receptor [11] = biological target: T1, Mu-type opioid receptor; assay: Partial agonist activity at human MOR expressed in HEK293T cells co-expressing Galpha-RLuc8:Gbeta:Ggamma-GFP2 assessed as Galpha-i/o activation measured after TRUPATH assay; assay type: functional, cell-based; details: filed as partial agonist
Mu-type opioid receptor [12] = biological target: T1, Mu-type opioid receptor; assay: Agonist activity at human MOR receptor expressed in HTLA cells co-expressing TEV-fused-beta-arrestin2 assessed as induction of beta-arrestin2 recruitment by Tango assay; assay type: functional, cell-based; summary of the method: as §1
Mu-type opioid receptor [13] = biological target: T1, Mu-type opioid receptor; assay: Agonist activity at human MOR expressed in CHO-K1 cells co-expressing beta-arrestin2 assessed as beta-arrestin2 EFC recruitment measured after 90 mins by PathHunter assay; assay type: functional, cell-based; summary of the method: as §2

T1 sequence (P35372 whole entry, the tested form may be a part): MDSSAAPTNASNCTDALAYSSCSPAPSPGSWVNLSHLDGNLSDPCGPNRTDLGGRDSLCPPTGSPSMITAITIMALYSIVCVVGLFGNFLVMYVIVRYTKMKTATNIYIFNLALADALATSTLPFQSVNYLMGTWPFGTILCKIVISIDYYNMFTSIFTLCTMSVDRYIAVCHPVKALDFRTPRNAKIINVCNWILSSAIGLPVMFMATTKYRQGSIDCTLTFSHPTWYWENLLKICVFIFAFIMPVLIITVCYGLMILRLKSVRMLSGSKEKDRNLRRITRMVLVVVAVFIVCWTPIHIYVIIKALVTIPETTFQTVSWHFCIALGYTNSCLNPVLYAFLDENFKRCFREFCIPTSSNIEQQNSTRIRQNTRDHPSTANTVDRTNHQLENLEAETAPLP
Mu-type opioid receptor (Mus musculus), sequence (P42866 whole entry): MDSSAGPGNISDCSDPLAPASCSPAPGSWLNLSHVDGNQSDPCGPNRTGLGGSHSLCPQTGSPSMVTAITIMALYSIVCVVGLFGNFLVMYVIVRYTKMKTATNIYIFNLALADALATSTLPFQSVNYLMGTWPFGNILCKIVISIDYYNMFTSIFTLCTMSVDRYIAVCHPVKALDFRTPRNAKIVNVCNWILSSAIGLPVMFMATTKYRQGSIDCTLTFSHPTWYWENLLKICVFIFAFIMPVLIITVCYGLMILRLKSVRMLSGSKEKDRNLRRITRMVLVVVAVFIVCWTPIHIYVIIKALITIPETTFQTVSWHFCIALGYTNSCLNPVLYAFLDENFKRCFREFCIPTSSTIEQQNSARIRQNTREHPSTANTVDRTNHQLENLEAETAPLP
Voltage-dependent L-type calcium channel subunit alpha-1C, sequence (P22002 whole entry): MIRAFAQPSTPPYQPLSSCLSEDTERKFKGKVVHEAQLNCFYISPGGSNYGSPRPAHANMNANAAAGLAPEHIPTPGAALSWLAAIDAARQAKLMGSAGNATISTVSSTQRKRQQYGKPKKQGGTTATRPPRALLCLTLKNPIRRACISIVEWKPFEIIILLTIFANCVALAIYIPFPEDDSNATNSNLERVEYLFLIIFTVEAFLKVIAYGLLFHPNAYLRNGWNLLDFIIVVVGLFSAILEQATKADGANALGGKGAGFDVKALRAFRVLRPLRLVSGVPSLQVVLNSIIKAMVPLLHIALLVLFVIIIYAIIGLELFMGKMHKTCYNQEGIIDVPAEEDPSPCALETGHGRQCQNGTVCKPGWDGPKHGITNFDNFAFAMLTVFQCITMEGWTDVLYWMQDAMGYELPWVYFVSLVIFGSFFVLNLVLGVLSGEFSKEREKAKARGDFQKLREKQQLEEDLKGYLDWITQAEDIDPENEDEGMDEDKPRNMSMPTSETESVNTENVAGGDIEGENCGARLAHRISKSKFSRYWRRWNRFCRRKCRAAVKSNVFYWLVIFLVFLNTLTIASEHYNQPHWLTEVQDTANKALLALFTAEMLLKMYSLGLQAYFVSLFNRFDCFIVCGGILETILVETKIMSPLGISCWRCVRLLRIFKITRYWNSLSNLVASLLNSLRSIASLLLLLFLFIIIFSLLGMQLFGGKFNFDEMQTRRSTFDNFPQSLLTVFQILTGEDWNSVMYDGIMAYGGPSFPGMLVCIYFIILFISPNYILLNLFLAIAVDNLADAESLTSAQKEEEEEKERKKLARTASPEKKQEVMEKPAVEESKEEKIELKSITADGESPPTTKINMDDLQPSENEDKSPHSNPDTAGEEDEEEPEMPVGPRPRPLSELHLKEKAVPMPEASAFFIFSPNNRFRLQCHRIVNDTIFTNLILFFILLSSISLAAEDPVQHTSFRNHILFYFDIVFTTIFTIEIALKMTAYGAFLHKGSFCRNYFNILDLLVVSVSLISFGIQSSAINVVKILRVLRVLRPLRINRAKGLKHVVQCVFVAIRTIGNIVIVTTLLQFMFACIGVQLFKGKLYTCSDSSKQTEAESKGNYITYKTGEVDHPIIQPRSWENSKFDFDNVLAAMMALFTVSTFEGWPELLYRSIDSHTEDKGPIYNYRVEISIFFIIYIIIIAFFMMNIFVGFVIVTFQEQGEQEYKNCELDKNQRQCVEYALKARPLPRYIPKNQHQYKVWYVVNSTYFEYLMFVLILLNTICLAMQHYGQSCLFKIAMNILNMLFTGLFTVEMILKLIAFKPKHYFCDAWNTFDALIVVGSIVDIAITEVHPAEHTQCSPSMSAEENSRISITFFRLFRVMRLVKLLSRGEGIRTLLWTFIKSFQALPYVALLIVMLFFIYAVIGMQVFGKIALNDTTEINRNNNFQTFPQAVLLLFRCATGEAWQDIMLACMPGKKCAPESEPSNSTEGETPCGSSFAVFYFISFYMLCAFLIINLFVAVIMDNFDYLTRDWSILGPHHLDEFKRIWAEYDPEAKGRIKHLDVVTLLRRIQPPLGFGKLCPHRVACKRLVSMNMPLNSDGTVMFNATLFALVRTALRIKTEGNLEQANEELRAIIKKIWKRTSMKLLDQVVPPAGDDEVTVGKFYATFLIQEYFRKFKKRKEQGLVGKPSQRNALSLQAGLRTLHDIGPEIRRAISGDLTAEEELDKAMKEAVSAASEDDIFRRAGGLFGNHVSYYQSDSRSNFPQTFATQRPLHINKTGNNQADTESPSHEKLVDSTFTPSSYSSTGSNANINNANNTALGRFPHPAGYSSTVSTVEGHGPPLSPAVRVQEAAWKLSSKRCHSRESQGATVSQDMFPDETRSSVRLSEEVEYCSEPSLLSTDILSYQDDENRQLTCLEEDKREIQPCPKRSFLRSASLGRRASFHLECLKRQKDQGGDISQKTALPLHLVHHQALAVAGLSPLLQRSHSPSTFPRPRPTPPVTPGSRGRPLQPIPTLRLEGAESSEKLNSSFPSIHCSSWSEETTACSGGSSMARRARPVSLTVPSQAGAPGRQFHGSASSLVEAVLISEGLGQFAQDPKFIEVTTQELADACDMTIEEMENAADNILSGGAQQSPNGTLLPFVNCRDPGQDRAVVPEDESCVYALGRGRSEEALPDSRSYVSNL

Row | Compound | Emax (Mu-type opioid receptor [1]; HTLA230) [%] | pEC50 (Mu-type opioid receptor [2]) | Emax (Mu-type opioid receptor [3]; filed as agonist) [%] | further results
1 | CC[C@@H]1CN2CC[C@@]3(O)C(=Nc4ccc(-c5ccccc5)c(OC)c43)[C@@H]2C[C@@H]1/C(=C\OC)C(=O)OC | < 20 | 6.98 | 88.7 | –
2 | CC[C@@H]1CN2CC[C@@]3(O)C(=Nc4c(C)ccc(OC)c43)[C@@H]2C[C@@H]1/C(=C\OC)C(=O)OC | < 20 | 7.95 | 69.3 | –
3 | CC[C@@H]1CN2CCc3c([nH]c4ccc(-c5ccoc5)c(OC)c34)[C@@H]2C[C@@H]1/C(=C\OC)C(=O)OC | < 20 | 7.07 | 90.8 | –
4 | CC[C@@H]1CN2CC[C@@]3(O)C(=Nc4ccc(C)c(OC)c43)[C@@H]2C[C@@H]1/C(=C\OC)C(=O)OC | < 20 | 7.52 | 9.58 | –
5 | CC[C@@H]1CN2CCc3c([nH]c4cccc(-c5ccoc5)c34)[C@@H]2C[C@@H]1/C(=C\OC)C(=O)OC | < 20 | 7.03 | 70.2 | –
6 | CC[C@@H]1CN2CCc3c([nH]c4c(C)ccc(OC)c34)[C@@H]2C[C@@H]1/C(=C\OC)C(=O)OC | < 20 | 7.15 | 83.9 | –
7 | CC[C@@H]1CN2CCc3c([nH]c4ccc(-c5ccccc5)c(OC)c34)[C@@H]2C[C@@H]1/C(=C\OC)C(=O)OC | < 20 | 5.42 | 73.9 | –
8 | CN1CC[C@]23c4c5ccc(O)c4O[C@H]2[C@@H](O)C=C[C@H]3[C@H]1C5 [MORPHINE] | – | – | – | Activity [4]: Toxic; Activity [5]: 5.07 cm
9 | CC[C@@H]1CN2CC[C@@]3(O)C(=Nc4cccc(C)c43)[C@@H]2C[C@@H]1/C(=C\OC)C(=O)OC | – | 8.28 | – | Emax (Mu-type opioid receptor [1]; HTLA230, filed as partial agonist): 110%; Emax (Mu-type opioid receptor [6]): 60%; Activity [7]: Active; Emax [8]: 20%; Emax (Mu-type opioid receptor [9]): < 20%; Activity [10]: Active; Emax (Mu-type opioid receptor [3]; filed as partial agonist): 108%; Activity (Mu-type opioid receptor [11]): Active; pEC50 (Mu-type opioid receptor [12]): 4.98; Emax (Mu-type opioid receptor [13]): 31%
10 | CC[C@@H]1CN2CC[C@@]3(O)C(=Nc4c(-c5ccoc5)ccc(OC)c43)[C@@H]2C[C@@H]1/C(=C\OC)C(=O)OC | < 20 | 5.81 | 61.8 | –
11 | CC[C@@H]1CN2CCc3c([nH]c4ccc(C)c(OC)c34)[C@@H]2C[C@@H]1/C(=C\OC)C(=O)OC | < 20 | 6.43 | 96.5 | –

Reference: ChEMBL document CHEMBL5030540 (J Med Chem, 2021)
